# In PMC7954469 (European journal of medicinal chemistry, 2021):
# Like-named read-outs stand apart in the source and are kept apart here. Where a SMILES comes first, the peptide text is derived from it. [ ]: non-standard residue; d: D form. The star is where a group is joined. Cbz = O=C(OCc1ccccc1)*
# What was measured:
# p97 [1] = conditions: cited from earlier work
# C522A mutant = conditions: cited from earlier work
# cancer cell lines = conditions: cited from earlier work
# Ub^G76V-GFP [2] = assay: Washout; assay type: cell-based, human; conditions: cycloheximide, additional 17 h
# p97 [3] = biological target: T1, p97 (Homo sapiens, UniProt P55072); assay: p97 ATPase activity assay; assay type: biochemical
# T1 sequence (P55072 whole entry): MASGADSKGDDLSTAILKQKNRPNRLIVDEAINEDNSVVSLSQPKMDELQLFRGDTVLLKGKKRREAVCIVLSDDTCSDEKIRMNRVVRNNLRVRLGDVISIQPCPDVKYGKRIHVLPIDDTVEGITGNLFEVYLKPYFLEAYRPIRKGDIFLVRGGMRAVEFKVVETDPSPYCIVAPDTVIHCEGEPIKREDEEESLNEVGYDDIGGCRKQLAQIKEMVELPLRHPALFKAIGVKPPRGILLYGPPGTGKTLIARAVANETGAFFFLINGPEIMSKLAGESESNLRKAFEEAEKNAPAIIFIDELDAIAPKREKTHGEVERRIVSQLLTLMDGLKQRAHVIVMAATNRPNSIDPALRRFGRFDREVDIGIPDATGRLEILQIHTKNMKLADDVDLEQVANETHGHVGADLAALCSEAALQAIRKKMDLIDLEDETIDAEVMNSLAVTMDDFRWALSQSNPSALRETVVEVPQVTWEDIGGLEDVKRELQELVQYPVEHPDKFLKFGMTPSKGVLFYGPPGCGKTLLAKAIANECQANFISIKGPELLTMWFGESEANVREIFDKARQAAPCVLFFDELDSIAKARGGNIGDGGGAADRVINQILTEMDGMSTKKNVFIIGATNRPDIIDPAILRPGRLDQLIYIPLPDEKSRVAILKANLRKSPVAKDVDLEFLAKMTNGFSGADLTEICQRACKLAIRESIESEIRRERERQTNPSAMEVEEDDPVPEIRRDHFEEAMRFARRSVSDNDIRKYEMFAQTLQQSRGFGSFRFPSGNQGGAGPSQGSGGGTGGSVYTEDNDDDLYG
# Yeast Cdc48 = Yeast Cdc48 (Saccharomyces cerevisiae, UniProt P25694); assay: ATPase activity assay, yeast Cdc48; assay type: biochemical
# Chain of Yeast Cdc48 (P25694 whole entry): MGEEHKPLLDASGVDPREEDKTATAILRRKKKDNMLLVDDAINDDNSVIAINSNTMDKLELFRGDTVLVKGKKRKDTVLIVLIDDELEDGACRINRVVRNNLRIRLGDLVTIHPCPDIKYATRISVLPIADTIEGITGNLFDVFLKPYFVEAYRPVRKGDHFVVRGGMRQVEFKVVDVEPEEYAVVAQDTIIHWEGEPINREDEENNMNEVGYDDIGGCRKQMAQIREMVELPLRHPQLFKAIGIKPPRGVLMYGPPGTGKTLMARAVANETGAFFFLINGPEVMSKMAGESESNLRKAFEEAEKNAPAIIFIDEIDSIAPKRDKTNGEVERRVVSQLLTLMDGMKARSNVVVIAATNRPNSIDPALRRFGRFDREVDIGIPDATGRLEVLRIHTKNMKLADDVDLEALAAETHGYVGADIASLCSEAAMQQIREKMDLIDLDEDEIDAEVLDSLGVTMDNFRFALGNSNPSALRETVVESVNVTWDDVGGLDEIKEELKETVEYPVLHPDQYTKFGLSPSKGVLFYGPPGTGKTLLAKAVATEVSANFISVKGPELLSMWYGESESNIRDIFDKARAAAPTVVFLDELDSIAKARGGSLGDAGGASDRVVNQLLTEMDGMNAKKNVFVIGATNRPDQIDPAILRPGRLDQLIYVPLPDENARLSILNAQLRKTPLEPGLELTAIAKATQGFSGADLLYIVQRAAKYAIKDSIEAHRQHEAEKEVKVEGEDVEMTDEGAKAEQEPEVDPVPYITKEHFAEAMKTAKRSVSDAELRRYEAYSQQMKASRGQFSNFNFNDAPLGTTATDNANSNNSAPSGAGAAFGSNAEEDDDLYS
# Hamster NSF = Hamster NSF (Cricetulus griseus, UniProt P18708); assay: ATPase activity assay, NSF; assay type: biochemical
# Chain of Hamster NSF (P18708 whole entry): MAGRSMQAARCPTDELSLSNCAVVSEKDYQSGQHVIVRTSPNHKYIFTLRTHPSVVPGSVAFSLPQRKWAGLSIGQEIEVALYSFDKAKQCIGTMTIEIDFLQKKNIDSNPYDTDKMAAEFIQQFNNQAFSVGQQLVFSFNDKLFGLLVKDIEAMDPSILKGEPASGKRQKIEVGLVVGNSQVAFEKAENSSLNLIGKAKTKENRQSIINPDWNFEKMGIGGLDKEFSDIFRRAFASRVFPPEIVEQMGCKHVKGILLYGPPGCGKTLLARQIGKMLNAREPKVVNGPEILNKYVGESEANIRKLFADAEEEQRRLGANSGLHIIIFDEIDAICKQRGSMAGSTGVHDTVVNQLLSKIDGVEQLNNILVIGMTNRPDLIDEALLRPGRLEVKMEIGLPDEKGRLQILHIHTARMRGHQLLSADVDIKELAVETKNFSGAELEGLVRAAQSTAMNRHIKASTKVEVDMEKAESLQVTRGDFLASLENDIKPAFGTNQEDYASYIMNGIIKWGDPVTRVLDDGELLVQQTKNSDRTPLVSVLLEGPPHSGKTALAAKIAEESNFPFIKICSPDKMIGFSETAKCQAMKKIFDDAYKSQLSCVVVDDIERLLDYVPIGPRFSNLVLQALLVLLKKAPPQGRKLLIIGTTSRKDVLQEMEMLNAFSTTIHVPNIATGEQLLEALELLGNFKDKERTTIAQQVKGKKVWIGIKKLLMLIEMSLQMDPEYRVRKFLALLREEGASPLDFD
# Human 26S proteasome = Human 26S proteasome (Homo sapiens, UniProt P28074); assay: Human 26S proteasome activity assay; assay type: biochemical; conditions: 5, 25, or 50 μM; affinity-purified 26S proteasome from Hek293 cells; listed as PPA
# How it was run: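 26S proteasome was affinity-purified from HEK293 cells stably expressing tagged Rpn11. Suc-LLVY-AMC (60 μM) then started the reaction. Fluorescence was read every 3 min for 30 min, in sextuplicate.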
# [4] = test system: CB-5083 resistant HCT116 cell line harboring D649A, T688A p97 mutant (CB-R); assay: Anti-proliferative assay, CB-5083 resistant HCT116; assay type: cell-based, human; conditions: compared with parental HCT116; listed as PPA
# [5] = test system: NMS-873 resistant HCT116 cell line harboring A530T p97 mutant (NMS-R); assay: Anti-proliferative assay, NMS-873 resistant HCT116; assay type: cell-based, human; conditions: compared with parental HCT116; listed as PPA
# How it was run: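 Cells were grown in RPMI1640 or DMEM with 5% FBS and 1% penicillin-streptomycin. Seeding was 750 or 3000 cells/well, set from each line's luminescence–cell-number standard curve. After 24 h, cells got test compound (eight three-fold dilutions) for 48 h at 37 °C, 5% CO2. Viability was read by CellTiter-Glo luminescence. IC50 came from % growth versus DMSO control. Data are mean ± SEM of four replicate experiments.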
# TCRα-GFP = assay: TCRα-GFP; assay type: cell-based, human; conditions: 10 μM, 60 min or 120 min, cycloheximide, HEK293 cells
# How it was run: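 HEK293 cells stably expressing TCRα-GFP were pretreated 1 h with 4 μM MG132, then washed. They were then incubated with 50 μM cycloheximide plus 10 μM test compound, or MG132 as control, for 60 or 120 min before harvest. Lysates were immunoblotted with anti-GFP, with anti-p97 as loading control, and detected by ECL.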
# T532C-yeast Cdc48 = T532C-yeast Cdc48 (Saccharomyces cerevisiae, UniProt P25694, T532C); assay: ATPase activity assay, T532C-yeast Cdc48; assay type: biochemical
# Chain of T532C-yeast Cdc48 (P25694 whole entry T532C): as the sequence (P25694 whole entry) above, with T532C counted along it
# p97 [6] = biological target: T1, p97; conditions: read-out: Apparent IC50 p97; ATPase activity; adapted from reference; cited from earlier work
# Ub^G76V-GFP [7] = conditions: read-out: Apparent IC50 Ub^G76V-GFP; adapted from reference; cited from earlier work
# ODD-Luc = conditions: read-out: Apparent IC50 ODD-Luc; adapted from reference; cited from earlier work
# C522A-p97 = C522A-p97 (Homo sapiens, UniProt P55072, C522A); conditions: cited from earlier work
# Chain of C522A-p97 (P55072 whole entry C522A): as the sequence (P55072 whole entry) above, with C522A counted along it
# Syk = conditions: cited from earlier work
molecule,measurement,setting,value
CC(=O)OCC1=C(C)C[C@H]([C@@H](C)[C@H]2CC[C@H]3[C@@H]4C[C@H]5O[C@]56[C@@H](O)C=CC(=O)[C@]6(C)[C@H]4CC[C@]23C)OC1=O [Withaferin A 27-Acetate],IC50,p97 [1]; wild-type p97,21 µM
same,Inhibition against the C522A mutant (in words),C522A mutant,didn’t show inhibition
same,Anti-proliferative effects at lower concentration than p97 IC50,cancer cell lines,10 fold
CC(C)C[C@@H](C=O)NC(=O)[C@@H](CC(C)C)NC(=O)[C@H](CC(C)C)NC(=O)OCc1ccccc1 [MG132] (Cbz-Leu-[dL]-Leu-aldehyde),Reversibility: Ub^G76V-GFP degradation after washout (in words),Ub^G76V-GFP [2],degraded after washing out
O=C(/C=C1\Nc2ccccc2C(=O)N2CCC[C@@H]12)/C=C/c1c[nH]c2ccc(I)cc12 [5’-I-Fuligocandin B],IC50,p97 [1],7 µM
CC(C)N1CCN(CCNC2CCN(c3cccc(-c4cc5cc(F)ccc5[nH]4)c3)CC2)CC1 [UPCDC30245],IC50,p97 [1]; allosteric p97 inhibitor,0.027 µM
"C=CC(=O)Nc1ncnc2c1c(-c1ccccc1)nn2C(C)(C)C [Compound 18, N-(1-(tert-butyl)-3-phenyl-1H-pyrazolo[3,4-d]pyrimidin-4-yl)acrylamide]",Selectivity on wild-type vs. Cys522-mutated p97,p97 [3],up to 100 fold
same,IC50,Yeast Cdc48,300 µM
same,IC50,Hamster NSF,100 µM
same,NSF less sensitive than p97,Hamster NSF,more than 100 fold
same,Inhibition of hydrolysis of LLVY-AMC by 26S proteasome (in words),Human 26S proteasome,did not inhibit
same,Anti-proliferative activity in CB-R HCT116 (in words),[4],can inhibit growth
same,Anti-proliferative activity in NMS-R HCT116 (in words),[5],can inhibit growth
same,Reversibility: Ub^G76V-GFP degradation after washout (in words),Ub^G76V-GFP [2],irreversibly block degradation
same,Degradation of ERAD substrate TCRα-GFP (in words),TCRα-GFP,block degradation
"CC(C)(C)n1nc(-c2ccc3ccccc3c2)c2c(N)ncnc21 [Compound 21, 2-Naphthyl pyrazolopyrimidine]",IC50,T532C-yeast Cdc48,> 100 µM
COc1cccc2c(NCc3ccccc3)nc(-n3c(N)nc4ccccc43)nc12 [ML240],IC50,p97 [1],~0.1 µM
Cc1ccc(-c2c(C(=O)CF)n(CCCO)c3ncnc(N)c23)cc1 [Compound 5],Less active than compound 4,"p97 [3]; in vitro and cell-based p97 assays, summary of Table 1",10 fold
c1ccc(CNc2nc(N3CCOc4ccccc43)nc3c2CCCC3)cc1 [ML241],IC50,p97 [1],~0.1 µM
O=C(O)/C=C/c1ccc2c(c1)OCO2 [Compound 7],Activity in ATPase and Ub^G76V-GFP turnover assays (in words),p97 [3]; summary of Tables 2 and 3,complete loss of activity
"CC1CCCC=CC(=O)c2c(O)cc(O)cc2CC(=O)O1 (stereo not shown) [Δ(10,11)-Dehydrocurvularin]",IC50,p97 [1]; covalent bond with Cys522,15.3 ± 9.9 µM
"3,4-methylenedioxy-β-nitrostyrene [Compound 2]",IC50,p97 [6],1.7 ± 0.5 µM
same,IC50,Ub^G76V-GFP [7],1.6 ± 0.4 µM
same,IC50,ODD-Luc,3.9 ± 1 µM
same,Activity towards the C522A mutant (in words),C522A-p97,poor activity
same,IC50 Syk (in words),Syk,submicromolar
Oxaspirol B,IC50,p97 [1],31.2 ± 3 µM
"CC(C)(C)n1nc(-c2ccccc2)c2c(N)ncnc21 [Compound 17, 4-amino-1-tert-butyl-3-phenyl pyrazolo[3,4-d]pyrimidine]",IC50,T532C-yeast Cdc48,> 100 µM
